The values below come from ChEMBL document CHEMBL1134088, “Fine Tuning of physico-chemical parameters to optimise a new series of novobiocin analogues” (Bioorg Med Chem Lett, 2001).

In brackets after ≈: the same amount, converted by molar mass.

The target in one series is DNA gyrase (Escherichia coli, UniProt P0AES4+P0AES6). Put plainly: Inhibitory activity against Escherichia coli DNA gyrase. In kind it is protein-complex assay.
A short description of series [1]: pKa value was determined. In kind it is physicochemical.
For series [2], the system named is Staphylococcus aureus. Kind of series: Compound was evaluated for its minimum inhibitory concentration against Staphylococcus aureus. In kind it is functional. The procedure, abridged: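 MIC by 2-fold broth microdilution, read after 24-h incubation; S. aureus strain 011HT3, no particular resistance phenotype.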
For series [3], the system named is Staphylococcus aureus. Kind of series: Compound was evaluated for its minimum inhibitory concentration against Staphylococcus aureus in presence of 10% serum. In kind it is functional. The procedure, abridged:
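MIC against S. aureus strain 011HT3 (no particular resistance phenotype) in medium containing serum proteins; 2-fold broth microdilution, read after 24-h incubation.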

As for `CCN1CCN(c2cc(=O)oc3c(C)c(O[C@@H]4OC(C)(C)[C@H](OC)[C@@H](OC(=O)c5ccc(C)[nH]5)[C@H]4O)ccc23)CC1`, the IC50 (as a rule, the concentration at which inhibition is half-maximal) at DNA gyrase was 439 nM. For the same molecule, in series [1], the pKa (in general, the negative logarithm of the acid dissociation constant) turned out to be 7.5. The MIC (in general, the smallest concentration in the dilution series that meets the test's criterion for growth inhibition) with Staphylococcus aureus [2] is 0.6 µg/mL (≈ 1.05 µM); in the series with Staphylococcus aureus [3], 2.5 µg/mL.

`CO[C@@H]1[C@@H](OC(=O)c2ccc(C)[nH]2)[C@@H](O)[C@H](Oc2ccc3c(N4CC(C)NC(C)C4)cc(=O)oc3c2C)OC1(C)C` (some centres not stated): half-maximal inhibition against DNA gyrase (IC50) required 281 nM. Also, the pKa in series [1] is 8. Moreover, the MIC against Staphylococcus aureus [2] worked out at 2.5 µg/mL (≈ 4.39 µM); with Staphylococcus aureus [3], 2.5 µg/mL.

As to `CO[C@@H]1[C@@H](OC(=O)c2ccc(C)[nH]2)[C@@H](O)[C@H](Oc2ccc3c(N4CC[N+](C)(C)CC4)cc(=O)oc3c2C)OC1(C)C`, the IC50 against DNA gyrase was 245 nM. In addition, the MIC with Staphylococcus aureus [2] and in the series on Staphylococcus aureus [3] was more than 40 µg/mL each time.

On to `CO[C@@H]1[C@@H](OC(=O)c2ccc(C)[nH]2)[C@@H](O)[C@H](Oc2ccc3c(N4CCNC(C)C4)cc(=O)oc3c2C)OC1(C)C` (some centres not stated), for which the IC50 on DNA gyrase is 225 nM. In addition, the pKa in series [1] was determined as 8.3. Further, the MIC is 2.5 µg/mL (≈ 4.5 µM) against Staphylococcus aureus [2] and 2.5 µg/mL in the series on Staphylococcus aureus [3].

In series [1], `CO[C@@H]1[C@@H](OC(N)=O)[C@@H](O)[C@H](Oc2ccc3c(O)c(NC(=O)c4ccc(O)c(CC=C(C)C)c4)c(=O)oc3c2C)OC1(C)C` [NOVOBIOCIN] showed a pKa of 3.6. Moreover, the MIC against Staphylococcus aureus [2] is less than 0.04 µg/mL; in the series on Staphylococcus aureus [3] it was 2.5 µg/mL.

Regarding `CO[C@@H]1[C@@H](OC(=O)c2ccc(C)[nH]2)[C@@H](O)[C@H](Oc2ccc3c(N4CCNCC4)cc(=O)oc3c2C)OC1(C)C`, at DNA gyrase, half-maximal inhibition (IC50) was put at 231 nM. This molecule also registered a pKa in series [1] of 8.3. In addition, the values for the MIC in the series on Staphylococcus aureus [2] and in the series with Staphylococcus aureus [3] were 5 µg/mL (≈ 9.23 µM) and 5 µg/mL, respectively.

In the case of `CO[C@@H]1[C@@H](OC(=O)c2ccc(C)[nH]2)[C@@H](O)[C@H](Oc2ccc3c(N4CCN(C)CC4)c(Cl)c(=O)oc3c2C)OC1(C)C`, the IC50 against DNA gyrase was 847 nM. Also, in series [1], the pKa is 7.4. Further, the values for the MIC in the series with Staphylococcus aureus [2] and in the series with Staphylococcus aureus [3] were 1.2 µg/mL (≈ 2.03 µM) and 20 µg/mL, respectively.

Regarding `CO[C@@H]1[C@@H](OC(=O)c2ccc(C)[nH]2)[C@@H](O)[C@H](Oc2ccc3c(N(C)CCN(C)C)cc(=O)oc3c2C)OC1(C)C`, the IC50 against DNA gyrase was 628 nM. The same molecule returned a pKa in series [1] of 8.2. Moreover, the values for the MIC with Staphylococcus aureus [2] and in the series with Staphylococcus aureus [3] were 5 µg/mL (≈ 8.97 µM) and 5 µg/mL, respectively.

Turning to `CO[C@@H]1[C@@H](OC(=O)c2ccc(C)[nH]2)[C@@H](O)[C@H](Oc2ccc3c(N4CCN(C)CC4)cc(=O)oc3c2C)OC1(C)C`, on DNA gyrase, 540 nM corresponded to half-maximal inhibition (IC50). In series [1], this molecule yielded a pKa of 7.3. For the same molecule, the figures for the MIC in the series on Staphylococcus aureus [2] and in the series on Staphylococcus aureus [3] were 0.15 µg/mL (≈ 0.27 µM) and 0.3 µg/mL, respectively.

Molecule `CO[C@@H]1[C@@H](OC(=O)c2ccc(C)[nH]2)[C@@H](O)[C@H](Oc2ccc3c(N4CCN(c5ccccn5)CC4)cc(=O)oc3c2C)OC1(C)C` showed an IC50 against DNA gyrase of 1780 nM. In series [1], this molecule displayed a pKa of 5.5. In addition, the values for the MIC with Staphylococcus aureus [2] and in the series with Staphylococcus aureus [3] were 0.3 µg/mL (≈ 0.485 µM) and 10 µg/mL, respectively.

The molecule `CO[C@@H]1[C@@H](OC(=O)c2ccc(C)[nH]2)[C@@H](O)[C@H](Oc2ccc3c(N4CCC(N(C)C)CC4)cc(=O)oc3c2C)OC1(C)C` gave an IC50 on DNA gyrase of 480 nM. Besides, the pKa in series [1] was found to be 9. Further, the MIC stood at 2.5 µg/mL (≈ 4.28 µM) against Staphylococcus aureus [2] and 2.5 µg/mL with Staphylococcus aureus [3].
